High-throughput results: PubChem BioAssay, The Scripps Research Institute Molecular Screening Center
NPY Y2 blocker – NPY-Y2 (human) receptor antagonism; P49146; NPY-Y2 expressing cells, antagonist mode; inhibition, % at 2.7 µM; 140,000 compounds, 0.99% hits; AID 793; in the data active means inhibition above about 17%
S1P4 antag – human S1P4 receptor antagonism. S1P4-expressing cells, antagonist mode, reporter read-out. 220,000 compounds, 0.26% hits. AID 1510. inhibition, % at 4.98 µM. O95977; in the data active means inhibition above about 29%
Target sequence (O95977 whole entry, looked up): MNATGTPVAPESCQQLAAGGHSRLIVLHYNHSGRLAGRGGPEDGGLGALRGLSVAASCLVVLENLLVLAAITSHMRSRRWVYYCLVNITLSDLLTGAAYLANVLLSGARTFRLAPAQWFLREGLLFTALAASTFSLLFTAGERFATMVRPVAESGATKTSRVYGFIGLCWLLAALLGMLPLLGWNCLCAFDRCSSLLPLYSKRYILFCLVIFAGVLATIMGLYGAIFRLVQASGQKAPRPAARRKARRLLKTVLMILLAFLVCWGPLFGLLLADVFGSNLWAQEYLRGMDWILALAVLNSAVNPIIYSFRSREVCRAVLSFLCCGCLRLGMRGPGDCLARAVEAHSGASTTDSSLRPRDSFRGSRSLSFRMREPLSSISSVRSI
S1P4 agonist – activates the human S1P4 receptor; O95977; S1P4-expressing cell line, agonist reporter assay; activation, % at 4.98 µM; 220,000 compounds, 0.35% hits; in the data active means activation above about 11%
NPY-Y1 PAM-ag – human NPY-Y1 potentiation or agonism, primary screen; P25929; NPY-Y1 expressing cells, potentiator/agonist activation; activation, % at 3.6 µM; 220,000 compounds, 0.37% hits; in the data active means activation above about 33%, passing the limit was not always enough;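 further: cells stimulated with NPY at EC10 then isoproterenol at EC100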
NPY2 pot ag – human NPY-Y2 potentiation or agonism, primary screen. P49146. cells expressing NPY-Y2, potentiator/agonist read-out. activation, % at 3.6 µM. 220,000 compounds, 0.45% hits; in the data active means activation above about 27%;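 further: cells stimulated with NPY near EC25 plus isoproterenol at EC100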
NPY Y1 blocker – antagonists of human neuropeptide Y receptor Y1; inhibition, % at 3.6 µM; 200,000 compounds, 1% hits; HEK293-CNG Y1 cells, membrane potential fluorescence; NPY at EC95, then isoproterenol;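 active means inhibition above the campaign mean inhibition of all tested compounds plus 3 SD, cut at about 20% in these data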
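material = HEK293 cells with Y1 receptor plus CNG channel | also added = NPY 25 nM then isoproterenol 1 µM plus Ro 20-1724 25 µM | schedule = dye 3 h, compound 60 min room temperature, stimulation 45 min | measured by = membrane potential fluorescence | benchmarks = high control isoproterenol alone, low control NPY with isoproterenol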
Large screens that a line does not name were inactive. Hits are enriched below; roughly 2.4% of the tested compounds scored in any of these assays.

CC1CCN(C(=O)C(C)c2ccc([N+](=O)[O-])cc2)CC1 (centres undefined)	none (no result: NPY Y2 blocker)
O=S(=O)(c1ccccc1Cl)N1CCC(O)(c2cccnc2)CC1	none (no result: NPY Y2 blocker)
COC(=O)N(NC(=O)C(O)(c1ccccc1)c1ccccc1)c1ccc(C)cc1	NPY Y2 blocker 20.9, NPY Y1 blocker 30.9
Cc1ccc(OCCNC(=O)/C=C/c2ccccc2)cc1C	none
O=C(c1ccc(=O)[nH]c1)N(Cc1cccs1)C1(C(=O)NC2CCCC2)CCCCC1	none
Cc1ccccc1CSc1nnc([C@@H]2CCCN2)o1	none (no result: NPY Y2 blocker, NPY Y1 blocker)
O=C(/C=C/c1ccc2c(c1)OCO2)NCCSCc1ccc(Cl)cc1	NPY Y2 blocker 23, NPY Y1 blocker 37
COc1ccc(O[C@H]2C=C[C@@H](c3ccccc3)O[C@@H]2CO/N=C(\C)CCN2CCCCc3nc(C)c(C)cc32)cc1	NPY Y2 blocker 21, NPY Y1 blocker 22
Cc1cc(N/N=C/c2ccccc2Cl)nc(NCc2ccccc2)n1	NPY Y2 blocker 18.6, NPY Y1 blocker 24.7
O=C(C(Sc1ccccc1)c1ccccc1)N1CCOCC1 (centres undefined)	none
COc1ccc(NC(=S)NCc2cccn2C)cc1	none (no result: NPY Y2 blocker)
CC1=C(C(=O)NCc2ccccc2)C(c2cccs2)NC(=S)N1 (centres undefined)	none (no result: NPY Y2 blocker)
CC1CCN(CCCOc2ccc(OCc3ccccc3)cc2)CC1	NPY Y2 blocker 22.5, NPY Y1 blocker 23.9
CCCCOc1ccc(C(=O)NCC2(c3ccc(OC)cc3)CCOCC2)cc1	none
S=C(NCCc1ccccc1)N/N=C/c1c(Cl)cccc1Cl	NPY Y2 blocker 22.6, NPY Y1 blocker 22.3
CCC(=O)Nc1cccc(C(=O)/C=C/c2ccc(F)cc2)c1	none (no result: NPY Y2 blocker)
COc1ccc(/C(O)=C/C(=O)C(=O)Nc2c(C)n(C)n(-c3ccccc3)c2=O)cc1	none
C/C(CCN1CCCCc2nc(C)c(C)cc21)=N\O[C@@H](C)CN1CCCCc2nc(C)c(C)cc21	none
S=c1[nH]cc(-c2ccccc2)n1-c1cccc(Cl)c1	NPY-Y1 PAM-ag 39.2, NPY2 pot ag 32.4
Cc1cc(NC2CCCCC2)nc(NCc2ccccc2)n1	NPY Y2 blocker 23.8, NPY Y1 blocker 23.0
CCOC(=O)C1C(C(=O)NN)C1C(=O)Nc1ccccc1 (centres undefined)	none (no result: NPY Y2 blocker)
COc1cc2c(cc1OC)C(=S)NC(C)(C)C2	NPY-Y1 PAM-ag 103.3, NPY2 pot ag 46.1
N=c1c2c(-c3ccccc3)c(-c3ccccc3)oc2ncn1CCCN1CCOCC1	NPY Y2 blocker 26.7, NPY Y1 blocker 21.1
Cc1cccc(-n2c(SCC(N)=O)nc3c(c2=O)C2(CCCC2)Cc2ccccc2-3)c1	NPY-Y1 PAM-ag 48.4, NPY2 pot ag 38.8
Oc1ccccc1C(=S)N1CCN(c2cccc(Cl)c2)CC1	none (no result: NPY Y2 blocker)
CC1CCCC(NC(=O)C2CCN(S(=O)(=O)N3CCCCC3)CC2)C1C (centres undefined)	none (no result: NPY Y2 blocker)
CCOC(=O)C1=NN(c2cccc(C)c2)C2(S1)SC(C(C)=O)=C(C)N2c1ccccc1 (centres undefined)	NPY Y2 blocker 31.7, NPY Y1 blocker 29.5
COc1cc(C(=O)NCC(=O)OC(C)C(=O)Nc2ncc(Cl)cc2Cl)cc(OC)c1OC (centres undefined)	none (no result: NPY Y2 blocker)
COc1ccc(OCC(=O)Nc2ccccc2OC)cc1	none
CCc1nc2ccc(F)cc2c(C(=O)NC2CCCCC2C)c1C (centres undefined)	NPY Y2 blocker 28.7, NPY Y1 blocker 35.3
CCn1ncc(NC(=S)Nc2ccc3c(c2)OCO3)c1C(N)=O	none (no result: NPY Y2 blocker)
COc1cc(N=Nc2cccc(S(N)(=O)=O)c2)c2ccccc2c1N	NPY-Y1 PAM-ag 60.5, NPY2 pot ag 51.8 (no result: NPY Y2 blocker, NPY Y1 blocker)
CC(C)(C)N(NC(=O)c1ccccc1)C(=O)c1cccc(C(=O)N(NC(=O)c2ccccc2)C(C)(C)C)c1	NPY Y2 blocker 20, NPY Y1 blocker 41
O=C(Nc1nnc(-c2ccc(Cl)cc2)o1)Nc1ccccc1F	none (no result: NPY Y2 blocker, NPY Y1 blocker)
COc1ccc(CCN(Cc2cccs2)S(=O)(=O)c2ccc(S(=O)(=O)N3CCCCCC3)cc2)cc1OC	none
CCOC(=O)c1cc2c(=O)n3ccccc3nc2n(CC2CCCO2)c1=NC(C)=O (centres undefined)	S1P4 agonist 17.9
COC(=O)c1cc2c(=O)n3ccccc3nc2n(C(C)C)c1=N	S1P4 agonist 12
Cc1ccc2nc(SC(C)C(=O)N3CC(C)OC(C)C3)[nH]c2c1 (centres undefined)	NPY Y1 blocker 21 (no result: NPY Y2 blocker)
N#Cc1nc(COc2ccc(Br)cc2)oc1N1CCN(Cc2ccccc2)CC1	NPY Y2 blocker 31.8, NPY Y1 blocker 35.5
CC1CCCCC1NC(=O)COC(=O)c1ccccc1NC(=O)c1ccco1 (centres undefined)	NPY Y2 blocker 19, NPY Y1 blocker 30
c1ccc2c(NCCCN3CCOCC3)c3ccccc3nc2c1	S1P4 agonist 11.5 (no result: NPY Y2 blocker)
COc1ccc(-c2csc(NC(=O)c3ccc(OCC(=O)N4CCOCC4)c(OC)c3)n2)cc1OC	none
N#C/C(C(N)=O)=c1/ccc2c(c1)N1C3=C(CCCC3)CC3CCCCC31N=2 (centres undefined)	NPY-Y1 PAM-ag 51.0, NPY2 pot ag 47.0
Cc1ccc(C(C(=O)NC2CCCC2)N(Cc2ccc3c(c2)OCO3)C(=O)Cc2cccs2)cc1 (centres undefined)	NPY Y2 blocker 22.2
O=C1CC2(CCCC2)C(=O)N1c1ccc(S(=O)(=O)NCC2CC2)cc1Cl	none (no result: NPY Y2 blocker, NPY Y1 blocker)
Cc1cccc(/C=N/NC(=O)c2cc3c(s2)-c2ccccc2CC3)c1	none
COc1ccccc1C(=O)Nc1ccc(C2=NNC(=O)CC2C)cc1 (centres undefined)	NPY Y2 blocker 72.2, NPY Y1 blocker 96.3
O=C(NC1CCCCCC1)C(=S)NC1CCCCC1	none (no result: NPY Y2 blocker)
CCC(=O)N(CCC(c1ccco1)c1ccccc1OC)Cc1cccs1 (centres undefined)	NPY Y2 blocker 22, NPY Y1 blocker 25
C=C(C)c1cccc(C(C)(C)NC(=O)N(Cc2ccccc2)Cc2ccco2)c1	NPY Y2 blocker 27.8
O=C(NC(Cc1c[nH]c2ccccc12)C(=O)O)c1ccc(F)cc1 (centres undefined)	none (no result: NPY Y2 blocker)
Cc1ccc2c(c1)N(CC(=O)NC1CCC(C)CC1)C(=O)CO2 (centres undefined)	none
O=C(Nc1cccc(C(F)(F)F)c1)c1ccc(Cn2cc(Br)cn2)o1	none
CCCN1C(=O)/C(=C/c2ccc(N3CCOCC3)cc2)NC1=S	none (no result: NPY Y2 blocker)
Cc1ccc(Cn2c(=N)n(CC(O)COc3ccccc3)c3ccccc32)cc1 (centres undefined)	NPY Y2 blocker 34, NPY Y1 blocker 36
Cc1cc(=S)c2cccc(C)c2[nH]1	none (no result: NPY Y2 blocker)
CCOC(=O)CSc1nnc(-c2ccc(S(=O)(=O)NCc3cccs3)cc2)o1	NPY-Y1 PAM-ag 91, NPY2 pot ag 88
COc1ccc(CNC(=O)C(C#N)c2nc3ccccc3nc2N2CCN(C)CC2)cc1 (centres undefined)	NPY Y2 blocker 17.7
O=C1CCC(C(=O)N(Cc2ccco2)C2(C(=O)NC3CCCC3)CCCCC2)N1 (centres undefined)	NPY Y2 blocker 23.2, NPY Y1 blocker 21.7
O=C1C=C(NCc2ccc(Cl)cc2Cl)C2(CCCCC2)O1	NPY Y2 blocker 25.9, NPY Y1 blocker 26.4
CCN(CC)S(=O)(=O)c1ccc(O)c(C(=O)OCC(=O)N2c3ccccc3CC2C)c1 (centres undefined)	none (no result: NPY Y2 blocker, NPY Y1 blocker)
